Series [1] in a line: Induction of human HSC proliferation assessed as population doubling time at 41.6 uM by cell counting and luminescent cell viability assay (reference value: 73.6 hrs). Format: functional.
The species named for series [2] is Homo sapiens. As to the kind of experiment: Induction of human HSC proliferation assessed as fold increase after 6 days by direct phase contrast microscopy. Format: functional. Put shortly: (§1)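 HSCs kept serum-free without bFGF, seeded at 1×10^3 cells/well, then given a range of concentrations for 2, 4 and 6 days. Read at each time point by phase-contrast imaging, cell counting (three pictures per group, haemocytometer) and CellTiter-Glo luminescence. DMSO as negative control, bFGF as positive control. Mean ± SD.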

Series [3] can be described thus: Cytotoxicity against human HSC after 4 days at 100 uM by luminescent cell viability assay. The note with it: 96 h. The method, boiled down: (§2)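 Sixth-passage HSCs (kept as neurospheres in DMEM/F12 with bFGF, EGF, B27) plated at 1×10^3 cells/well in basic medium, left 24 h, then given serial dilutions for 4 days. DMSO as negative control, bFGF as positive control. Read-out by CellTiter-Glo: reagent added to the cells, 10 min at ambient temperature, then luminescence read. Values relative to DMSO (100%). At least triplicate, repeated three times, mean ± SD.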

A short description of series [4]: Solubility of the compound in DMSO. It is filed as physicochemical.
A short description of series [5]: Cytotoxicity against human HSC assessed as axonal growth or adipose drop appearance 13.8 to 40.2 uM up to 6 days by phase contrast microscopy. The note with it: 144 h. The method, boiled down: (§3)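 Phase-contrast microscope images of HSCs treated with various concentrations, DMSO or bFGF, taken at 2, 4 and 6 days. Scored by morphology, including signs of differentiation such as axonal growth or adipose drop appearance.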

A short description of series [6]: Cytotoxicity against human HSC assessed as morphological changes 13.8 to 40.2 uM up to 6 days by phase contrast microscopy. The note with it: 144 h. The method, boiled down:
as §3

For series [7], the species on record is Homo sapiens. The experiment in a line: Induction of human CSC proliferation after 4 days by luminescent cell viability assay. It is filed as functional. Put shortly: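 Third-passage CSCs (maintained in IMDM with 10% FBS and 2-mercaptoethanol) plated at 1×10^3 cells/well in basic medium, left 24 h, then treated for 4 days. DMSO as negative control. Viability read by CellTiter-Glo luminescence after 10 min at ambient temperature. At least triplicate, repeated three times, mean ± SD.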

The species entered for series [8] is Homo sapiens. The experiment in a line: Induction of human HSC proliferation under serum free condition at 5 to 40 uM by cell counting and luminescent cell viability assay. It is filed as functional. The note with it: TDE = time-dependent effect. Put shortly: as §1
The nature of series [9]: Induction of human HSC proliferation after 4 days by luminescent cell viability assay. Format: functional. The method, boiled down: as §2
The species entered for series [10] is Homo sapiens. As to the kind of experiment: Induction of human HSC proliferation under serum free condition after 4 days by cell counting and luminescent cell viability assay. It is filed as functional. Put shortly:
as §1

For series [11], the species on record is Homo sapiens. As to the kind of experiment: Induction of human PSC proliferation after 4 days by luminescent cell viability assay. It is filed as functional. The method, boiled down:
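Sixth-passage PSCs (expanded in DMEM/F12, 7.33 mM glucose, with 10% FBS and 20 ng/mL bFGF) plated at 1×10^3 cells/well in basic medium, left 24 h, then treated for 4 days. DMSO as negative control. Viability read by CellTiter-Glo luminescence after 10 min at ambient temperature. At least triplicate, repeated three times, mean ± SD.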

Series [12] can be described thus: Inhibition of human HSC proliferation after 4 days by luminescent cell viability assay. The note with it: 96 h. Put shortly:
as §2

The mark [13] stands for this setting: Homo sapiens, 96 h, read-out: EC50.

Active and inactive are the calls of the source. No cut-off for these calls is given here.

As for `NNC(=S)Nc1ccc(-c2nnc(S)o2)cc1` [STEMAZOLE], the Time in series [1] is 48.5 h. Further, the fold change (FC) in the series listed under Homo sapiens [2] turned out to be 3. Besides, the Activity result in series [3] was “Non-toxic”; in series [5], “Non-toxic”; in [6], “Non-toxic”; in the series listed under Homo sapiens [8], “tde”; in the series listed under Homo sapiens [10], “Dose-dependent effect”. Also, the solubility entry in series [4] was “soluble”. In addition, the outcome in the series filed under Homo sapiens [7] and in the series listed under Homo sapiens [11] was Active. Further, in [9] (setting [13]), the EC50 (commonly the concentration that produces a half-maximal response) was 7.5 µM.
With `S=C(NNCc1ccccc1)Nc1ccc(-c2nnc(S)o2)cc1`, in series [4], the solubility entry is reported as “soluble”. In addition, the EC50 result in series [9] is given as “Not Active”.
With `COc1ccc(NNC(=S)Nc2ccc(-c3nnc(S)o3)cc2)cc1`, in [12], the IC50 (commonly the point on the concentration scale where inhibition reaches its midpoint) amounted to 42.7 µM. Besides, the solubility entry in [4] is on record as “soluble”.
`CNNC(=S)Nc1ccc(-c2nnc(S)o2)cc1`: in [4], the solubility entry is “soluble”.
As to `NNC(=S)Nc1ccc(-c2nnc(S)o2)cc1Br`, the Activity entry in series [3] is on record as “Toxic”. Besides, in series [4], the solubility result is given as “soluble”. Also, the EC50 in series [9] (setting [13]) amounted to 10 µM.
In the case of `S=C(NNc1ccc(Cl)cc1)Nc1ccc(-c2nnc(S)o2)cc1`, the IC50 in series [12] was found to be 3.2 µM. Also, the solubility entry in series [4] was “soluble”.
In the same order, the values of `S=C(NNc1ccccc1)Nc1ccc(-c2nnc(S)o2)cc1` are 8.3 µM and “soluble”.

The values above are taken from ChEMBL document CHEMBL1795270, “Synthesis and biological evaluation of a novel human stem/progenitor cells proliferation activator: 4-(4-(5-mercapto-1,3,4-oxadiazol-2-yl)phenyl) thiosemicarbazide (Stemazole)” (Eur J Med Chem, 2011).
